The target of the test is Methionine--tRNA ligase, mitochondrial (Homo sapiens) (UniProt Q96GW9). Put plainly: inhibitors of human mitochondrial MetRS, late-stage follow-up, selectivity assay for T. brucei MetRS inhibitor project, biochemical, radioactivity, round 1 (AID 743061).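 Note: 0% = DMSO with full reaction and 100% = DMSO wells lacking tRNA.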 Particulars: recombinant human mtMetRS, [3H]Met tRNA charging, at 10 µM, stronger effect = higher value. Put shortly:
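Material: Recombinant human mitochondrial methionyl-tRNA synthetase (MetRS) | Medium: pH 8.0 buffer, 2.5 mM ATP | Reagent: [3H]Met 240 nM plus bulk E. coli tRNA | Compound: 10 and 1 µM | Schedule: 15 min compound–enzyme preincubation, then 1 h reaction at room temperature | Measured by: Scintillation counts of TCA-precipitated charged tRNA on filters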

As usually defined, the inhibition is the change of the read-out against control, counted positive when it falls.

For `CCN(CCc1nc2ccc(C)cc2[nH]1)C(=O)c1ccc2ncccc2c1`, the inhibition came to 1.1%.
The result for `CN1CC(=O)N2C(c3cccc([N+](=O)[O-])c3)c3[nH]c4ccccc4c3C[C@H]2C1=O` (some centres undefined) reads 14%; that for `O=C(NCc1nc2ccccc2[nH]1)C1=C[C@H](c2ccc(Br)cc2)C[C@H](OCc2ccc(CO)cc2)O1`, 17.2%.
The result for `CCc1ccc2[nH]c3nc(SCC(=O)NCc4cccc(OC)c4)nnc3c2c1` reads 13.1%.
Consider `CCCCCCCCCC1NC(C(=O)O)Cc2c1[nH]c1ccccc21` (centres undefined), for which the inhibition was found to be 9.9%.
For `O=C1CC(SCc2nc3ccccc3[nH]2)C(=O)N1c1cccc(Cl)c1` (centres undefined) the value was -0.68%; for `O=C1[C@@H]2Cc3c([nH]c4ccccc34)C(c3cccc([N+](=O)[O-])c3)N2C(=O)CN1CCCO` (some centres undefined), 4.46%.
Regarding `Cc1[nH]c2ccc(Br)cc2c(=O)c1CN1CCCCCC1`, the inhibition is -11%.
In the case of `Cc1ccc(NC(=O)CN(C)C(=O)CCSc2ccc(F)cc2)cc1`, the inhibition was -21.5%.
For `O=C(CC=NOCc1ccc([N+](=O)[O-])cc1)Nc1ccc(Br)cc1` the value was -6.71%.
For `CCN(CC)C(=O)C(=O)c1cn(CC(=O)Nc2cccc(OC)c2)c2ccccc12`, the inhibition was found to be 17.3%.
The result for `COc1ccccc1NC(=O)CSc1nnc2c(n1)[nH]c1ccc(C)cc12` reads 7.39%; that for `O=C(NCc1nc2ccccc2[nH]1)C1=C[C@H](c2csc3ccccc23)C[C@H](OCCCCO)O1`, 2.21%; that for `CCN(C(=O)Cn1cc(C(=O)C(=O)N2CCOCC2)c2ccccc21)c1ccccc1`, -14.2%.
The result for `Clc1ccc(-c2nnc(SCc3nc4ccccc4[nH]3)o2)c(Cl)c1` reads 41.9%; that for `Clc1ccc(OCCSCc2nc3ccccc3[nH]2)cc1`, -5.52%; that for `CNC(=S)N(CCc1ccccc1)C1CC(=O)N(c2ccc(Br)cc2)C1=O` (centres undefined), 83.7%.
Consider `Cc1ccc2[nH]c3nc(SCC(=O)Nc4ccc(C(F)(F)F)cc4)nnc3c2c1`, for which the inhibition is 4.54%.
For `O=C(CC(=O)Nc1cccc(Cl)c1)NN=Cc1ccccc1` the value was 9.82%; for `CCO[C@H]1OC(C(=O)NCc2nc3ccccc3[nH]2)=C[C@@H](c2ccc(Br)cc2)[C@@H]1CCCO`, 11.7%.
The result for `O=C(Cn1cc(C(=O)c2ccco2)c2ccccc21)Nc1cccc(C(F)(F)F)c1` reads 19.7%; that for `CCO[C@@H]1OC(C(=O)NCc2nc3ccccc3[nH]2)=C[C@H](c2ccc(Br)cc2)[C@H]1CCCO`, -6.53%.
For `CN(CC(=O)Nc1ccc(Cl)cc1)C(=O)c1ccc(-n2cncn2)c([N+](=O)[O-])c1` the value was -19.1%.
On to `COc1cccc(NC(=O)C2CC(=O)n3c(nc4ccccc43)N2)c1` (centres undefined), for which the inhibition is 9.79%.
The result for `CC(C)OCCCN1CC(=O)N2C(c3cccc([N+](=O)[O-])c3)c3[nH]c4ccccc4c3C[C@H]2C1=O` (some centres undefined) reads -3.65%.
The result for `O=C(NCc1nc2ccccc2[nH]1)C1=C[C@H](c2ccccc2)C[C@H](OCc2ccc(CO)cc2)O1` reads 12.7%; that for `O=C(NCc1nc2ccccc2[nH]1)C1=C[C@@H](c2ccc(Br)cc2)C[C@@H](OCCCCO)O1`, 29%.
For the molecule `CCCCn1c(CCNC(=O)c2ccc(F)cc2)nc2ccccc21`, the inhibition worked out at 5.87%.
For `O=C1CC(NCCc2ccccc2)C(=O)N1c1ccc(Br)cc1` (centres undefined) the value was 6.62%.
For `O=C(NCc1nc2ccccc2[nH]1)C1=C[C@@H](C2CC2)C[C@@H](OCc2ccc(CO)cc2)O1` the value was 5.87%; for `Cc1cccc(C(=O)NCCc2nc3ccccc3n2CCOc2ccccc2)c1`, 4.57%.
For `COc1ccc(NC(=O)CSc2nnc3c4cc(C)ccc4n(C)c3n2)cc1` the value was 8.46%; for `O=C(Cn1cnc2ccccc21)Nc1cccc([N+](=O)[O-])c1`, -2.2%.
Regarding `O=C(Cn1cc(C(=O)C(=O)N2CCOCC2)c2ccccc21)Nc1cccc(C(F)(F)F)c1`, the inhibition was -6.56%.
